Shown are actives, neighbours in structure and some others; about 2.1% of the full set was active somewhere.
CHRM5 antagonist = human M5 muscarinic receptor antagonists, primary screen, CHO cells, Fluo-8 calcium fluorescence. Muscarinic acetylcholine receptor M5 (Homo sapiens), P08912. CHO-hM5 cells, ACh EC80. inhibition, % at 3 µM. 0.59% of 360,000 active;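 active = inhibition above a per-plate cutoff, the mean of that plate's test compounds plus 3 SD, cut at about 27% in these data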;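 note: 0% = acetylcholine EC80 with DMSO and 100% = DMSO without agonist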
CHRM1 PAM = human M1 muscarinic receptor positive allosteric modulators, primary screen, CHO-K1 cells, Fluo-8 calcium fluorescence, 1536-well | CHO-K1 hM1, ACh EC20; 0% = ACh EC20, 100% = maximal ACh | activation, % at 3 µM | 0.088% of 360,000 active | AID 588819, 2011; in the data active = activation above about 19%, passing the limit was not always enough
Target sequence (P11229 whole entry, looked up): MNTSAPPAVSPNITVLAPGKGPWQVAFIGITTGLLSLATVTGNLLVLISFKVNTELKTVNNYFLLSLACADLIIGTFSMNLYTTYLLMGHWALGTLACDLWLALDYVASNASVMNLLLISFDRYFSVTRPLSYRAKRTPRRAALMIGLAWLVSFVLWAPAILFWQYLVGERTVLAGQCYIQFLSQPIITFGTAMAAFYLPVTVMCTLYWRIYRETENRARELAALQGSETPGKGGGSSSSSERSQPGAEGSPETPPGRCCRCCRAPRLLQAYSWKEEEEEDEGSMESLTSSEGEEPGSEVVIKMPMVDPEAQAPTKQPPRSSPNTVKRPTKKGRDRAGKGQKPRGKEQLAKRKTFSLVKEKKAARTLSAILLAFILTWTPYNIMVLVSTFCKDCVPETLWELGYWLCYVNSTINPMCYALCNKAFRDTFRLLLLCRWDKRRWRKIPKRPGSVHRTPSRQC
CHRM5 agonist = human M5 muscarinic receptor agonists, primary screen, CHO-K1 cells, Fluo-8 calcium fluorescence; Muscarinic acetylcholine receptor M5 (Homo sapiens), P08912; CHO-K1 hM5 cells; 0% DMSO wells, 100% maximal acetylcholine response; activation, % at 3 µM; 0.19% of 360,000 active; AID 624037, 2012;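 active = activation above the run's mean over test compounds plus 3 SD, cut at about 23% in these data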;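 note: signal is peak over basal fluorescence ratio across the kinetic read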
CHRM1 antagonist = human M1 muscarinic receptor antagonists, primary screen, CHO-K1 cells, Fluo-8 calcium fluorescence, 1536-well; 1.3% of 360,000 active; CHO-K1 hM1, ACh EC80 antagonist; AID 588852, 2011; inhibition, % at 3 µM;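 active = percent inhibition above its own plate's cutoff, namely the mean of that plate's compound wells plus 3 SD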;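 note: peak over basal fluorescence ratio during 140 s after agonist addition; 0% = ACh EC80 plus DMSO and 100% = DMSO alone without agonist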
M1 ag = human M1 muscarinic receptor agonists, primary screen, Fluo-8 calcium fluorescence, CHO-K1 cells, HTS; CHO-K1 hM1, agonist mode; 0% DMSO, 100% acetylcholine EC100; activation, % at 3 µM; Muscarinic acetylcholine receptor M1 (Homo sapiens), P11229; AID 588814, 2011; 0.33% of 360,000 active;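 active = activation above the run's mean compound activation plus 3 SD, cut at about 16% in these data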;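 note: peak over basal fluorescence ratio within a 140 s kinetic read after compound addition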
CHRM5 PAM = human M5 muscarinic receptor positive allosteric modulators, primary screen, CHO-K1 cells, Fluo-8 calcium fluorescence | Muscarinic acetylcholine receptor M5 (Homo sapiens), P08912 | CHO-K1 hM5, ACh EC20 PAM; 0% = ACh EC20, 100% = ACh EC100 | activation, % at 3 µM | 0.3% of 360,000 active;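 active = activation above the run cutoff, the mean activation of all test compounds plus 3 SD, cut at about 18% in these data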
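system = human M5 receptor in CHO-K1 cells | reagent = EC20 acetylcholine as agonist stimulus | compound dosing = single-point, 3 µM nominal | incubation = Fluo-8 loading 80 min at 37 °C plus 30 min room temperature | detection = Fluo-8 calcium dye fluorescence, kinetic read | benchmarks = low control EC20 acetylcholine (0%), high control EC100 acetylcholine (100%)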
* = called active by the depositor; + = active, no number.

SMILES | CHRM5 antagonist | CHRM1 PAM | CHRM5 agonist | CHRM1 antagonist | M1 ag | CHRM5 PAM
Cc1ccc(-n2c(-c3ccccc3)c[n+]3c2CCC3)cc1 | 8.7 | 1.0 | -4.3 | -7.4 | -5.1 | -1.2
O=c1[nH]c2cc(F)ccc2c2ccc(F)cc12 | -9.4 | 5.7 | -2.4 | -17.6 | -5.7 | 19.1*
CC(Oc1ccc(Br)cc1)C(=O)Nc1ccc(S(=O)(=O)Nc2nccs2)cc1 (configuration not stated) | 4.9 | 3.5 | 13.7 | 16.5 | 15.4 | 11.8
CCOc1cccc(OCCCCN2CCCCC2)c1 | 5.5 | -23.2 | -8.2 | 19.3* | -6.9 | -10.1
C/C=C\C(=O)Nc1cccc(C2=NOC3(C2)C[C@@H](C(N)=O)N(C(=O)c2ccc(Cl)cc2)C3)c1 (some centres not stated) | 0.8 | 10.6 | -1.9 | 9.8 | -1.6 | 18.9*
COc1ccc(/C=C/C(=O)NC(=S)NNC(=O)c2c(-c3ccccc3)noc2C)cc1 | 7.5 | 1.1 | 0.6 | -2.7 | 10.9 | -5.7
Cc1noc(C)c1NC(=O)N(C)C[C@H]1OCc2cnnn2CCCC(=O)N([C@H](C)CO)C[C@H]1C | -5.1 | 26.6* | 1.6 | -21.0 | 5.2 | -0.3
Cc1cccc(C)c1C(=NCCN(C)C)c1ccccc1 | 47.6* | -24.1 | -18.1 | 75.0* | -6.4 | -31.3
CCC(C)[C@H]1CN=C(N)N1CCc1cccc2ccccc12 (some centres not stated) | 20.0 | -27.7 | -10.7 | 38.2* | -14.3 | -30.5
O=C(Nc1ccccc1C(=O)Nc1nnc(C(F)(F)F)s1)c1ccccc1Cl | 22.9 | -12.1 | 7.1 | 34.3* | 10.5 | -25.1
COc1ccccc1/C=C/C(=O)NC(=S)NCC1CCCO1 (configuration not stated) | 21.2 | -12.4 | -0.8 | 35.5* | -2.7 | -18.6
Cc1ccc(Oc2c(F)c(F)nc(N3CCCC3)c2F)cc1 | -5.5 | 0.9 | -0.8 | -0.7 | -6.5 | -0.5
COc1cc(S(=O)(=O)NCCOC23CC4CC(CC(C4)C2)C3)c(OC)cc1Cl | 9.4 | 3.9 | 0.3 | -5.0 | -2.2 | -0.6
CCOC(=O)N1CCN(c2ccc(Cl)c(Cl)c2)CC1 | 2.2 | 2.0 | 2.1 | 1.4 | -2.8 | -4.3
COc1ccc(S(=O)(=O)N2CCCCC2)cc1NC(=O)Cc1ccsc1 | 10.8 | 3.7 | 1.3 | 1.6 | -1.2 | 0.7
CC(Oc1ccc(Cl)cc1Cl)C(=O)NC1CCSC1=O (configuration not stated) | 0.8 | 4.1 | -2.9 | -3.7 | -5.4 | 3.8
Cc1ccc(C(=O)C[n+]2cc(Br)cc(Br)c2)cc1[N+](=O)[O-] | 1.2 | 3.3 | -2.2 | -5.5 | -13.7 | 2.6
CCOc1ccc(N(CC(=O)NC2CCCCC2)C(=O)Cn2nnc(-c3ccc(C)o3)n2)cc1 | 22.2 | 2.2 | -2.9 | -11.7 | 0.6 | -6.8
COc1ccc(Cl)cc1NC(=O)CCN1CCN(C)CC1 | 0.2 | 6.9 | 0.5 | -26.1 | -1.7 | -1.5
CCCC#CCN1CCN(C23CC4CC(CC(C4)C2)C3)CC1 | 15.3 | -24.6 | -6.6 | 46.9* | -11.3 | -11.8
COc1ccccc1C(CNC(=O)c1cccc(NS(=O)(=O)c2ccc(C)c(F)c2)c1)N(C)C (configuration not stated) | 66.2* | -26.8 | -8.2 | 85.0* | -7.8 | -35.1
O=C(Nc1ccc(Nc2ccccc2)cc1)c1ccc(Cl)c([N+](=O)[O-])c1 | 10.9 | -16.4 | 1.4 | 31.7* | -1.0 | -22.5
CCOc1cccc(CN2CCC(Oc3ccc(C(=O)N4CCCC4)cc3)CC2)c1 | 11.2 | -23.1 | -8.8 | 49.1* | -4.8 | -3.6
Nc1ncnc2c1ncn2C1CCCC1 | -4.3 | -3.2 | 0.1 | -5.9 | -2.4 | 0.4
CN1C(=O)/C(=C/c2ccccc2OCc2ccc(F)cc2)N(C)C1=S | 77.4* | -22.5 | -7.1 | 100.2* | -10.1 | -19.6
SMILES | CHRM5 antagonist | CHRM1 PAM | CHRM5 agonist | CHRM1 antagonist | M1 ag | CHRM5 PAM
CCCCC(CC)CO (configuration not stated) | 4.8 | 7.0 | 3.4 | -11.5 | -1.3 | -0.1
COC(=O)c1cn(NC(=O)c2cc(OC)c(OC)c(OC)c2)c(=O)c2ccccc12 | -9.7 | 9.0 | 8.7 | -10.3 | 1.5 | 23.5*
COc1ccc(-c2nc3ccccc3nc2-c2ccccc2)cc1OC | 11.2 | 10.3 | -4.0 | -2.0 | 3.8 | -6.0
Cc1sc2ncnc(Nc3ccccc3)c2c1C | -16.9 | -2.1 | -10.7 | -3.8 | -7.0 | 3.0
COc1ccc(CCN2CC(C(=O)NCc3cc(C(C)C)no3)CCC2=O)cc1 (configuration not stated) | -2.9 | 2.6 | -3.8 | 10.5 | -0.5 | -1.1
Cc1c(CC(=O)O)c(=O)oc2c(C)c(OCc3nn[nH]n3)ccc12 | 4.8 | 4.7 | -1.4 | -10.0 | -1.9 | -2.2
CN(c1cccc(Cl)c1)S(=O)(=O)c1cccc(C(=O)Nc2nc3ccccc3[nH]2)c1 | 11.1 | -14.9 | 0.8 | 30.0 | -5.7 | -15.8
CC1(C)CC(=O)C(C=Nc2ccccc2C(=O)O)=C(O)C1 | -4.1 | 9.4 | -1.4 | -4.5 | -6.1 | -2.0
N#CC(C#N)=C1C=C2C=C(N3CCCCCC3)CCC2CC1 (configuration not stated) | 103.1* | -32.6 | + | 101.7* | + | -20.9
Cc1onc(-c2ccccc2)c1C(=O)NNC(=S)NC(=O)c1ccc(Cl)cc1Cl | -1.5 | -27.6 | 30.3* | 16.1 | 90.3* | -8.5

Assay outcomes as filed in PubChem.
